This is an account of results in ChEMBL document CHEMBL1129622, “Synthesis of non-nucleoside analogs of toyocamycin, sangivamycin, and thiosangivamycin: the effect of certain 4- and 4,6-substituents on the antiviral activity of pyrrolo[2,3-d]pyrimidines” (J Med Chem, 1996).

In general, IC50 refers to the concentration needed to halve the response being measured.

In data set [1] the test system is Human betaherpesvirus 5. As to the kind of experiment: Antiviral activity against human cytomegalovirus by plaque reduction assay. The data set is classed as functional, organism-based. An outline of the steps:
(§1)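 Plaque reduction in HFF monolayers (MEM(E), 10% FBS) infected with a 0.2 mL inoculum of ca. 100 PFU HCMV Towne strain. Compounds were dissolved in the overlay medium. IC50 from linear regression of percent inhibition against log concentration, average of two or more experiments. Ganciclovir positive control.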
Background: Plaques are areas of infected cells; plaque reduction assays count them against a control.

For data set [2], the system named is HFF. As to the kind of experiment: Cytotoxicity produced in human foreskin fibroblasts (HFF) cells estimated by visual scoring of cells unaffected by virus infection. It is filed as ADME, cell-based. In short, it runs like this:
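Uninfected HFF cells in the HCMV plaque-reduction plates were examined at 35-fold magnification on the day of plaque staining. Drug-induced cytopathology was scored 0–4. IC50 from regression of percent inhibition against log concentration, average of two or more experiments.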

Data set [3] concerns Human alphaherpesvirus 1. Description: Antiviral activity against herpes simplex virus using ELISA. It is filed as functional, organism-based. In general terms: ELISA stands for enzyme-linked immunosorbent assay.
Data set [4] concerns Human betaherpesvirus 5. Description: Antiviral activity against human cytomegalo virus using ELISA. It is filed as functional, organism-based. In short, it runs like this:
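HCMV (Towne strain, plaque-purified isolate P0) measured by enzyme immunoassay in MRC-5 human embryonic lung cells grown in MEM(E) with 10% FBS. IC50 from linear regression of percent inhibition against log concentration, averaged over two or more experiments. Ganciclovir positive control.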

Data set [5] deals with KB. As to the kind of experiment: Cytotoxicity (growth inhibition) against human epidermoid oral carcinoma KB cell line. The data set is classed as functional, cell-based. In short, it runs like this:
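KB cells grown in MEM(H) with 10% calf serum. Cytotoxicity measured by a staining method. IC50 from linear regression of percent inhibition against log drug concentration, average of two or more experiments.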

Data set [6] relates to Human alphaherpesvirus 1. As to the kind of experiment: Antiviral activity against herpes simplex virus type 1 using ELISA. The data set is classed as functional, organism-based.
In data set [7] the test system is Human betaherpesvirus 5. As to the kind of experiment: Antiviral activity against human cytomegalovirus (HCMV) in plaque reduction assay. The data set is classed as functional, organism-based. In short, it runs like this:
as §1

A short description of data set [8]: Half life was determined. It is filed as ADME.
Data set [9] deals with Human alphaherpesvirus 1. As to the kind of experiment: Inhibitory concentration against HSV-1. The data set is classed as functional, organism-based.

Consider `COCCOCn1cc(C(=N)S)c2c(S)ncnc21`, for which the IC50 in data set [1] was above 100 µM.

On to `CCOCn1c(N)c(C(=N)S)c2c(N)ncnc21`, for which the IC50 was above 100 µM in data set [2]; 100 µM in data set [3]; 16 µM in data set [1]; 45 µM in data set [4]; above 320 µM in data set [5].

`COCCOCn1cc(C#N)c2cncnc21` registered an IC50 in data set [1] above 100 µM.

Turning to `Nc1nc2c(ncn2COC(CO)CO)c(=O)[nH]1` [GANCICLOVIR], the half-inhibitory concentration (IC50) is above 100 µM in [2], 2.2 µM in [4] and above 320 µM in [5].

On to `NC(=S)c1c(N)n(COCc2ccccc2)c2ncnc(N)c12`, for which the IC50 in [2] was above 100 µM; in data set [3], 60 µM; in data set [1], 16 µM; in data set [4], 19 µM; in [5], 225 µM.

Turning to `N#Cc1c(Br)n(COCc2ccccc2)c2ncnc(N)c12`, the IC50 in [2], in data set [1] and in data set [5] was above 100 µM each time.

Consider `COCCOCn1cc(C(=N)S)c2c(OC)ncnc21`, for which the IC50 in [1] is above 100 µM.

As for `CCOCn1c(N)c(C#N)c2c(N)ncnc21`, the IC50 in [2] is above 100 µM; in [3], 68 µM; in [1], 7.2 µM; in [4], 12 µM; in [5], 138 µM.

Compound `CCOCn1cc(C(=N)S)c2c(O)ncnc21` showed an IC50 in [1] above 100 µM.

As to `COCCOCn1cc(C#N)c2c(S)ncnc21`, the IC50 in data set [1] is above 100 µM.

Compound `CCOCn1cc(C#N)c2c(N(C)C)ncnc21` yielded an IC50 in data set [1] above 100 µM.

For `Cc1ccc(Cn2c(N)c(C#N)c3c(N)ncnc32)cc1`, the IC50 was 32 µM in data set [2], 60 µM in data set [6], 0.3 µM in data set [7] and above 100 µM in [5].

`CCOCn1cc(C#N)c2cncnc21` displayed an IC50 in data set [1] above 100 µM.

`CCOCn1cc(C(=N)S)c2c(OCC)ncnc21` registered an IC50 in [1] above 100 µM.

As to `CNc1c(C#N)c2c(N)ncnc2n1COCCOC`, the IC50 in [2], in [3], in data set [1] and in data set [5] was above 100 µM in each case.

As to `COCCOCn1c(N)c(C(N)=O)c2c(N)ncnc21`, the IC50 in data set [2], in data set [1], in [4] and in [5] was above 100 µM in each case.

Compound `COCCOCn1cc(C(=N)S)c2cncnc21` showed an IC50 in data set [1] above 100 µM.

Turning to `COCCOCn1c(N)c(C(N)=S)c2c(N)ncnc21`, the IC50 in data set [2] was above 100 µM; in [3], 100 µM; in [1] it was 5 µM; in data set [4], 20 µM; in data set [5], above 320 µM.

Turning to `N#Cc1c(N)n(COCc2ccccc2)c2ncnc(N)c12`, the IC50 in [2] was above 100 µM; in data set [3] it was 12.5 µM; in data set [1], 2.8 µM; in [4] it was 9 µM; in [5] it was 118 µM.

On to `COc1ccc(Cn2c(N)c(C#N)c3c(N)ncnc32)cc1`, for which the IC50 was 100 µM in data set [2], 10 µM in data set [6], 9 µM in data set [7] and 50 µM in data set [5].

`CNc1ncnc2c1c(C#N)cn2COCCOC` came in with an IC50 in data set [1] above 100 µM.

With `COCCOCn1cc(C#N)c2c(N)ncnc21`, the IC50 in data set [2], in [3] and in data set [5] was above 100 µM each time.

With `CCOCn1cc(C#N)c2c(S)ncnc21`, in data set [1], the IC50 is above 100 µM.

Take `CCOCn1cc(C#N)c2c(OCC)ncnc21`: the IC50 in data set [1] was above 100 µM.

On to `COCCOCn1cc(C#N)c2c(N(C)C)ncnc21`, for which the IC50 in [1] was above 100 µM.

In the case of `COCCOCn1cc(C(=N)S)c2c(N(C)C)ncnc21`, the IC50 in data set [1] was above 100 µM. Further, the T1/2 in data set [8] came out at 150 h.

For the compound `COCCOCn1c(N(C)C)c(C#N)c2c(N)ncnc21`, the IC50 in data set [2], in data set [3], in data set [1] and in data set [5] was above 100 µM in each case.

For the compound `CCOCn1cc(C#N)c2c(N)ncnc21`, the IC50 in data set [2], in data set [1] and in [5] was above 100 µM each time.

For `COCCOCn1c(N)c(C#N)c2c(N)ncnc21`, the IC50 in data set [2] was above 100 µM; in [3] it was above 100 µM; in [1], 8.2 µM; in data set [4], 9 µM; in data set [5], 210 µM.

Compound `CCOc1ncnc2c1c(C#N)cn2COCCOC` returned an IC50 in [1] above 100 µM.

In data set [1], `CCOCn1cc(C(=N)S)c2c(N(C)C)ncnc21` had an IC50 above 100 µM.

As for `CCNc1ncnc2c1c(C(=N)S)cn2COCC`, in data set [1], the IC50 was above 100 µM.

`COCCOCn1cc(C#N)c2c(OC)ncnc21` had an IC50 in data set [1] above 100 µM.

`CNc1ncnc2c1c(C(=N)S)cn2COCCOC`: the IC50 was determined as 30 µM in data set [9] and 20 µM in data set [1].

With `COCCOCn1c(Br)c(C#N)c2c(N)ncnc21`, the IC50 in data set [2], in data set [1] and in data set [5] was above 100 µM each time.

With `CCOCn1c(Br)c(C#N)c2c(N)ncnc21`, the IC50 in data set [2], in data set [1] and in data set [5] was above 100 µM throughout.

Regarding `CCOCn1cc(C#N)c2c(OC)ncnc21`, the IC50 in [1] was above 100 µM.

Turning to `COCCOCn1cc(C(=N)S)c2c(O)ncnc21`, in [1], the half-maximal inhibitory concentration (IC50) is above 100 µM.

In data set [1], `COCCOCn1cc(C#N)c2c(Cl)ncnc21` yielded an IC50 above 100 µM.

In data set [1], `CCNc1ncnc2c1c(C(=N)S)cn2COCCOC` showed an IC50 above 100 µM.

For `CCOCn1c(N)c(C(N)=O)c2c(N)ncnc21`, the IC50 in [2], in [1], in [4] and in data set [5] was above 100 µM in each case.

Regarding `CCCn1c(N)c(C#N)c2c(N)ncnc21`, the IC50 is 100 µM in [2], 2.5 µM in data set [6], 0.5 µM in data set [7] and 15 µM in [5].

In data set [1], `COCCOCn1cc(C#N)c2c(O)ncnc21` displayed an IC50 above 100 µM.

With `CCOCn1cc(C#N)c2c(Cl)ncnc21`, the IC50 in data set [1] is above 100 µM.

`CCOCn1cc(C#N)c2c(NC)ncnc21` had an IC50 in data set [1] above 100 µM.

`CCOCn1cc(C(=N)S)c2c(N)ncnc21`: the figures for the IC50 in data set [2] and in data set [5] were above 32 µM and 60 µM, respectively.

For the compound `CCOCn1cc(C#N)c2c(O)ncnc21`, in data set [1], the IC50 was above 100 µM.

In [1], `CCOCn1cc(C(=N)S)c2c(NC)ncnc21` returned a concentration for half-maximal inhibition (IC50) of 20 µM.

As to `Nc1nc2c(ncn2COCCO)c(=O)[nH]1` [ACYCLOVIR], the IC50 in [2], in data set [1] and in data set [5] was above 100 µM each time.

Take `CCOCn1cc(C(=N)S)c2c(OC)ncnc21`: the IC50 in data set [1] is above 100 µM.

Compound `CCNc1ncnc2c1c(C#N)cn2COCC` gave an IC50 in data set [1] above 100 µM.

Consider `NC(=O)c1c(N)n(COCc2ccccc2)c2ncnc(N)c12`, for which the IC50 in data set [2], in [1], in data set [4] and in [5] was above 100 µM each time.

Take `CCNc1ncnc2c1c(C#N)cn2COCCOC`: the IC50 in [1] is above 100 µM.

With `CCOCn1cc(C(=N)S)c2cncnc21`, the IC50 in data set [1] was above 100 µM.

Take `COCCOCn1cc(C(N)=S)c2c(N)ncnc21`: the IC50 in data set [2] is above 100 µM; in data set [1], 1.3 µM.

As to `C=CCn1c(N)c(C#N)c2c(N)ncnc21`, the IC50 was 100 µM in data set [2], 40 µM in data set [6], 1.9 µM in data set [7] and above 100 µM in data set [5].

With `N#Cc1c(N)n(Cc2ccccc2)c2ncnc(N)c12`, the IC50 in data set [2] is 100 µM; in data set [6] it was 10 µM; in [7], 3.3 µM; in data set [5], 34 µM.

For `Cc1cccc(Cn2c(N)c(C#N)c3c(N)ncnc32)c1`, the IC50 in data set [2] is 100 µM; in data set [6] it was above 100 µM; in data set [7] it was 32 µM; in data set [5], above 100 µM.
